From PMC3428507 (Journal of molecular biology, 2012)

What was measured:
Pf1 PHD2 = test: NMR titration of Pf1 PHD2 with small molecule mimics of histone modifications; format: binding, human; details: unpublished data
[1] = test system: Pf1 PHD1/MBD (residues 48–241); test: NMR of 15N-labeled Pf1 PHD1/MBD with MRG15 proteins; format: binding, human; details: equimolar; 20 mM Tris pH 7.5, 50 mM NaCl, 10 μM ZnSO4, 15 mM DTT, 0.2% NaN3, 25 °C
Pf1 PHD1 [2] = biological target: T1, Pf1 PHD1 (Homo sapiens, UniProt Q96QT6); test: Pulldown of GST-Pf1 PHD1 with biotinylated histone H3 peptides; format: binding; details: GST-Pf1 PHD1 (residues 53–103); wash 50 mM Tris pH 7.5, 150 mM NaCl, 0.05% NP-40; SDS-PAGE, Coomassie
Procedure, shortened: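 GST-Pf1 PHD1 (53–103) and GST-Pf1 PHD2 (268–319) came from E. coli and were eluted from glutathione resin with glutathione. They were incubated with an array of biotinylated histone H3 peptides on avidin beads. Washes also held 0.3 mg/ml BSA and 1 mM DTT. Bound protein was resolved by SDS-PAGE.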

Pf1 PHD1 [3] = biological target: T1, Pf1 PHD1; format: binding; details: even at molar concentrations; unpublished data
MRG15 CD = MRG15 CD (Homo sapiens, UniProt Q9UBU8); test: NMR titration of 15N-labeled MRG15 CD with methyllysine peptides/ligands; format: binding
MRG15 CD, sequence (Q9UBU8 1-90 isoform Q9UBU8-2): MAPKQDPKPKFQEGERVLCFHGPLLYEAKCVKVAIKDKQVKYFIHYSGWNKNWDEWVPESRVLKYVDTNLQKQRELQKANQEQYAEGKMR

T1 sequence (Q96QT6 48-116): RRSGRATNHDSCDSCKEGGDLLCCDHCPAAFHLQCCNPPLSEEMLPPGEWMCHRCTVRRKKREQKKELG

Molecule	interaction with Pf1 PHD2 in NMR titrations (Pf1 PHD2)	binding to Pf1 PHD1 in pulldown (Pf1 PHD1 [2])	other results
C[C@@H](OP(=O)(O)O)[C@H](N)C(=O)O [phosphothreonine]	lack of any interaction	–	–
dimethylarginine	lack of any interaction	–	–
MRG15 MRG: MRG domain of MRG15 (residues 155–323)	–	–	effect on 15N-Pf1 PHD1/MBD spectrum [1]: disappearance of resonances corresponding to the PHD1 domain
H3 peptides spanning residues 27–46: biotinylated H3 peptide spanning residues 27–46	–	failed to do so	–
C[N+](C)(C)CCCC[C@H](N)C(=O)O [trimethyllysine]	lack of any interaction	–	interaction with Pf1 PHD1 in NMR titrations (Pf1 PHD1 [3]): neither trimethyllysine nor acetyllysine interacted with Pf1 PHD1; Kd (MRG15 CD): 11 ± 3.3 mM; perturbations in the MRG15 CD NMR spectrum (MRG15 CD; pH 7.5, 25 °C): induced a similar pattern of perturbations in the NMR spectrum of MRG15 CD as the aforementioned peptides
CC(=O)NCCCC[C@H](N)C(=O)O [acetyllysine]	lack of any interaction	–	interaction with Pf1 PHD1 in NMR titrations (Pf1 PHD1 [3]): neither trimethyllysine nor acetyllysine interacted with Pf1 PHD1
N[C@@H](COP(=O)(O)O)C(=O)O [phosphoserine]	lack of any interaction	–	–
18–37: biotinylated H3 peptide spanning residues 18–37	–	failed to do so	–
H3 peptide spanning residues 1–20: unmodified biotinylated histone H3 peptide spanning residues 1–20	–	bound to Pf1 PHD1	–
